PostGolgi ctrl – inhibits growth of the yeast control strain; efflux-deficient yeast background strain, growth absorbance A615, 16 h; inhibition, % at 10 µM; 98,000 tested, 5% active
Ecoli WT expand – growth inhibitors of E. coli BW25113 wild type | OD600 absorbance | growth inhibition, % at 100 µM | 98,000 tested, 0.15% active | AID 710;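 active means growth inhibition above about 50% at one test dose, limit read from the data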;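 further: growth measured after 20 h incubation at 37 °C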
HePTP inh – inhibitors of human HePTP phosphatase; 110,000 tested, 0.64% active; recombinant HePTP phosphatase activity, OD absorbance; inhibition, % at 20 µM; AID 521; P35236; in the data active means inhibition above about 50%;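 further: plate controls were vehicle for no effect and reference inhibitor for full effect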
Target sequence (P35236 whole entry, looked up): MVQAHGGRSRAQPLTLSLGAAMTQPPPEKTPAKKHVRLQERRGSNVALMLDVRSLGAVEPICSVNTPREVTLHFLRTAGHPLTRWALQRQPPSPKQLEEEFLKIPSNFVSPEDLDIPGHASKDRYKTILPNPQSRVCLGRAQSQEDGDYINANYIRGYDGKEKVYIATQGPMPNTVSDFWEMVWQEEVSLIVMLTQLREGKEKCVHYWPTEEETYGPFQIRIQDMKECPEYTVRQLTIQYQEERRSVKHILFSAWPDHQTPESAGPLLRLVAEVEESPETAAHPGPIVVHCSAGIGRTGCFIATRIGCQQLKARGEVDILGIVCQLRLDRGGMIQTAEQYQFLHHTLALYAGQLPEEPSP
tolC growth inh – growth inhibitors of E. coli BW25113 tolC mutant. OD615. growth inhibition, % at 10 µM (by protocol). 65,000 tested, 2.2% active;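 active means growth inhibition at or above a cutoff equal to the mean over every tested compound plus 3 SD, cut at about 60% in these data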;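 further: growth measured after 20 h incubation at 37 °C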
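System: E. coli ΔtolC::kan strain BW25113; Buffer or medium: LB broth supplemented with 50 µg/mL kanamycin; Compound: 10 µM final, single dose; Incubation: bacterial growth with compound for 20 h at 37 °C; Signal: A615 absorbance measurement; Evaluation: growth inhibition in percent.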
PostGolgi yeast – growth inhibition of a yeast mutant, post-Golgi transport screen. AID 739. inhibition, % at 10 µM. 98,000 tested, 0.9% active. post-Golgi transport phenotypic cell assay;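 further: yeast cells grown in 1536-well plates; yeast grown about 18 h at 30C before absorbance read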
PLAP act – human PLAP activation | P05187 | purified PLAP enzyme, luminescent substrate read-out; stronger effect = higher value | activation fold at 20 µM | 96,000 tested, 1.2% active | AID 696; in the data active means activation fold above about 2
* hit, by the source's call; / = no result shown. In the library only some 5.4% were active in any assay of this set; here they are far more common. Unless noted, no stated cut-off is given here; in the data, active means inhibition above about 30%; inactive means the rest.

SMILES | PostGolgi ctrl | Ecoli WT expand | HePTP inh | tolC growth inh | PostGolgi yeast | PLAP act
CCSc1nnc(NC(=O)c2nc(-c3ccccc3)n(-c3ccccc3)n2)s1 | 16 | -8 | 5 | 78* | 2 | 1.4
CCOc1cc(C(c2c(C)[nH][nH]c2=O)c2c(C)[nH][nH]c2=O)ccc1OS(=O)(=O)c1ccccc1 | 6 | -8 | / | / | 3 | 2.6*
O=C(c1ccc(Cn2cc(Br)cn2)o1)N1N=C(C(F)F)CC1(O)C(F)F (stereo not drawn) | 15 | 2 | / | / | 21 | 2*
c1ccc(OCCn2cnc3ccccc32)cc1 | 34* | 9 | 4 | 18 | 12 | 1
O=C1c2ccccc2C(=O)N1CCc1csc(-c2cccc(F)c2)n1 | 42* | -20 | / | / | -5 | 0.9
CCCCCn1c(Sc2ncccn2)nc2c1c(=O)[nH]c(=O)n2C | -1 | -6 | / | -1 | 11 | /
Cc1c(C(=O)N2CCN(S(C)(=O)=O)CC2)oc2ccccc12 | 34* | 7 | 1 | 2 | -8 | 0.9
CCCn1c(SCC(=O)c2cc(C)c(C)cc2C)n[nH]c1=O | 4 | -2 | / | / | 2 | 2.2*
CCCC1CCc2c(sc(N)c2C(N)=O)C1 (stereo not drawn) | 8 | 9 | -8 | / | 31* | 1.5
Cc1cc(C)c2[nH]c(=O)c(CN(Cc3nnnn3C3CCCC3)C3CCCCC3)cc2c1 | 1 | -5 | 7 | 13 | 6 | 0.9
O=S(=O)(c1ccccc1)c1nc(-c2cccs2)oc1NCC1CCCO1 (stereo not drawn) | 8 | 5 | -10 | 25 | -4 | 1.2
C=CCOC(=O)C1=C(C)NC(SCC)=C(C#N)C1c1ccc(Cl)cc1 (stereo not drawn) | 55* | 2 | / | / | 6 | 1.1
Cc1oc2c(CN3CCCC3)c(O)ccc2c(=O)c1-c1ccc(Br)cc1 | -3 | 1 | 9 | 77* | 10 | 1.2
c1ccc(COc2ccc(OCCn3cncn3)cc2)cc1 | 3 | 7 | 4 | 1 | -1 | 0.9
COc1ccc(NC(=O)N2CCCC(c3nc(-c4ccc(C(C)C)cc4)no3)C2)cc1 (stereo not drawn) | 24 | -10 | 0 | 62* | -9 | 1.3
O=C(O)CCC(=O)Nc1nnc(C(F)(F)F)s1 | -1 | 5 | -5 | 4 | -3 | 1
N#CC(C#N)C(c1ccsc1)c1c(-c2ccccc2)[nH][nH]c1=O (stereo not drawn) | 5 | -1 | 4 | 1 | 16 | 1.7
O=C(NCc1ccccc1)c1cc2ncc(Br)cn2n1 | / | / | 1 | / | / | /
COc1ccc(N(C2CSC2)S(=O)(=O)c2ccccc2)cc1 | 0 | -7 | -2 | 64* | 9 | 1.1
CCCc1nc(SCC(=O)N2CCc3ccccc3C2)c2ccccc2n1 | 33* | -11 | / | / | 2 | 1.4
CC1CCN(S(=O)(=O)c2ccc(NC(=O)c3cccs3)cc2)CC1 | 26 | -7 | 9 | 13 | -5 | 1
O=C(CCC1CCCC1)c1c(O)c2ccccc2oc1=O | 0 | 14 | 5 | 97* | -1 | 0.9
COc1ccc(-c2noc(CCC(N)=O)n2)cc1OC | 13 | 0 | 4 | -20 | 0 | 1
CCOc1cc(S(=O)(=O)Nc2ccccc2CC)ccc1Cl | 59* | 2 | / | / | 11 | 1
O=C1NC(=S)S/C1=C\c1ccccc1[N+](=O)[O-] | / | / | 93* | / | / | /
SMILES | PostGolgi ctrl | Ecoli WT expand | HePTP inh | tolC growth inh | PostGolgi yeast | PLAP act
COc1ccc2oc(=O)c(C(=O)N3CCc4ccccc43)cc2c1 | -3 | 2 | 11 | -15 | 4 | 0.9
CC(C)COc1ccc(C(=O)N2c3ccccc3CC2C)cc1 (stereo not drawn) | / | / | -7 | / | / | /
Cc1nn(-c2ccccc2)c2[nH]c(=O)c(CNCCN3CCOCC3)cc12 | -11 | -1 | -8 | 5 | -4 | 1.1
COc1ccc(C(=O)NCCSCc2ccccc2C)cc1 | 19 | 11 | / | / | -2 | 0.9
Cc1ccc(C)c(N(CC(=O)NCc2ccc3c(c2)OCO3)C(=O)CCC(=O)Nc2ccccn2)c1 | 30* | -7 | -3 | 7 | -1 | 1.9
O=C(c1cc2ccccc2o1)N1CCC(c2ccccc2)C1 (stereo not drawn) | / | / | 1 | / | / | /
O=C(CSc1nnc(-c2ccco2)n1Cc1ccccc1)c1ccc(F)cc1 | 32* | -1 | -2 | 15 | -4 | 1.3
CC(C)CCn1cnc2c(cnn2-c2ccc(Cl)cc2)c1=O | 3 | 1 | 12 | -3 | -4 | 0.9
CCC(C(=O)Nc1cc(C)nn1-c1nc(C)cc(C)n1)c1ccccc1 (stereo not drawn) | 48* | 5 | 0 | 56 | 17 | 1.5
Cc1cc(C)c2c(-n3cccc3)c(C(=O)NNS(=O)(=O)c3ccc(Br)cc3)sc2n1 | 30 | 10 | / | / | 7 | 1.3
Cc1cc(-c2ccccc2)nc(N(C)NC(=O)c2c(F)cccc2F)c1S(C)(=O)=O | 30* | -11 | / | / | 4 | 1.7
O=C(CSc1nc2ccccc2o1)Nc1ccccc1Br | / | / | 11 | / | / | /
CCCCCCn1c(-c2ccco2)nc2oc3cc(OC)ccc3c(=O)c2c1=O | 15 | -15 | 8 | 13 | 0 | 1.3
O=C(CCC1CCCCC1)Nc1ncn[nH]1 | 8 | -10 | 6 | -6 | 1 | 2*
NC1=NC(c2cn(-c3ccccc3)nc2-c2cccs2)n2c(nc3ccccc32)N1 (stereo not drawn) | 9 | 6 | 3 | 100* | 22 | 1.8
CCOc1cc(/C=N/NC(=O)c2cccc([N+](=O)[O-])c2)ccc1OS(=O)(=O)c1ccccc1 | 22 | -10 | / | / | 6 | 1
COc1ccc(-c2cc(-c3c(O)c(OC)c4occc4c3OC)[nH]n2)cc1 | 56* | 11 | / | / | 16 | 2.3*
O=C(O)c1cccc(-c2ccc(/C=N/Nc3ccc([N+](=O)[O-])cn3)o2)c1 | / | / | 102* | / | / | /
C=CCn1c(C)cc(C(=O)CSc2nc3ccccc3[nH]2)c1C | 10 | -10 | / | / | -7 | 1.3
O=C(CCC(=O)OCC(=O)c1ccc(Br)cc1)Nc1ccc(Br)c2cccnc12 | 38* | -16 | / | / | 5 | 1
COc1cc(/C=N/Nc2nc(N3CCOCC3)nc(N3CCOCC3)n2)ccc1OC(=O)c1ccco1 | / | / | -2 | / | / | /
O=C1c2ccccc2C(=O)c2c1oc(C(F)(F)F)c2C(=O)c1ccccc1 | 56* | -8 | -4 | / | 104* | 1
CC(C)NS(=O)(=O)c1ccc(Br)cc1 | / | / | -10 | / | / | /
CCOC(=O)C1CCN(C(=O)Cc2cccs2)CC1 | 36* | 4 | 5 | -9 | -4 | 0.9
CCCN(CCC)S(=O)(=O)c1ccc(C(=O)Nc2nnc(-c3cccc(OC)c3)o2)cc1 | / | / | 7 | 100* | / | /
COCc1cc(C)nc2sc3c(=O)oc(C)nc3c12 | -2 | 4 | 0 | 66* | 21 | 1.1
Cc1ccc(C)c(N2CCN(c3ncnc4c3cnn4-c3ccccc3)CC2)c1 | 10 | 1 | -5 | 21 | -4 | 1.1
O=C(Nc1cccc2cccnc12)c1cccc2ccccc12 | 37* | -9 | / | / | -4 | 0.8

Screens as filed in PubChem.
